Data as given in ChEMBL document CHEMBL4715843, “NO-releasing STAT3 inhibitors suppress BRAF-mutant melanoma growth” (Eur J Med Chem, 2020).
pIC50: −log10 of the molar value. The source made the active and inactive calls. The calls are words filed in the database; no cut-off is given here.

Columns and labels:
MOLT-4 = experiment: Anticancer activity against human MOLT-4 cells assessed as cell growth inhibition at 10 uM measured after 48 hrs by SRB assay relative to control; format: functional; details: read-out: GI
How it was run: (§1)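 NCI 60-cell-line screen. Cells in RPMI with 5% FBS were plated at 5,000–40,000 cells/well by doubling time and preincubated 24 h at 37 °C. Compound was added at a single 10 µM for 48 h, then cells were fixed with cold TCA (10% final) and stained with 0.4% SRB. Absorbance at 515 nm gave percent growth versus untreated control and time-zero cells.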

COLO 205 = experiment: Anticancer activity against human COLO 205 cells assessed as cell growth inhibition at 10 uM measured after 48 hrs by SRB assay; format: functional, cell-based; how it was run: as §1
A549 = experiment: Anticancer activity against human A549 cells assessed as cell growth inhibition at 10 uM measured after 48 hrs by SRB assay; format: functional, cell-based; how it was run: as §1
CCRF-CEM = experiment: Anticancer activity against human CCRF-CEM cells assessed as cell growth inhibition at 10 uM measured after 48 hrs by SRB assay relative to control; format: functional; details: read-out: GI; how it was run: as §1
T47D = experiment: Anticancer activity against human T47D cells assessed as cell growth inhibition at 10 uM measured after 48 hrs by SRB assay relative to control; format: functional; details: read-out: GI; how it was run: as §1
RPMI-8226 = experiment: Anticancer activity against human RPMI-8226 cells assessed as cell growth inhibition at 10 uM measured after 48 hrs by SRB assay relative to control; format: functional; details: read-out: GI; how it was run: as §1
HL-60(TB) = experiment: Anticancer activity against human HL-60(TB) cells assessed as cell growth inhibition at 10 uM measured after 48 hrs by SRB assay relative to control; format: functional; details: read-out: GI
How it was run: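 NCI 60-cell-line screen, single dose 10 µM, DMSO stock diluted in complete medium with gentamicin. Cells in RPMI with 5% FBS, plated at density set by doubling time, preincubated 24 h, then exposed 48 h at 37 °C, 5% CO2. TCA fixation, SRB staining, absorbance at 515 nm. Percent growth taken relative to untreated control and time-zero cell number.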

K562 = experiment: Anticancer activity against human K562 cells assessed as cell growth inhibition at 10 uM measured after 48 hrs by SRB assay relative to control; format: functional; details: read-out: GI; how it was run: as §1
NCI-H522 = experiment: Anticancer activity against human NCI-H522 cells assessed as cell growth inhibition at 10 uM measured after 48 hrs by SRB assay; format: functional, cell-based; how it was run: as §1
MCF-10A = experiment: Cytotoxicity against human MCF-10A cells assessed as inhibition of cell proliferation by MTS assay; format: cell-based; details: mcf-10a
[1] = target: T1, Signal transducer and activator of transcription 3 (Homo sapiens, UniProt P40763); experiment: Inhibition of STAT3 in human SB-590885-resistant 451Lu cells assessed as reduction in STAT3 transcriptional activity measured after 12 hrs by Dual-luciferase reporter gene assay
How it was run: (§2)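 Cells co-transfected with inducible STAT3-responsive firefly luciferase and constitutive Renilla luciferase constructs (40:1) using Lipofectamine 3000. After 48 h, dose series in DMSO vehicle applied for 12 h, followed by dual-luciferase readout. Firefly signal normalized to Renilla and compared with untreated cells. Run in triplicate; IC50 taken from dose–response curves.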

[2] = target: T1, Signal transducer and activator of transcription 3; experiment: Inhibition of STAT3 in human SB-590885-resistant MEL1617 cells assessed as reduction in STAT3 transcriptional activity measured after 12 hrs by Dual-luciferase reporter gene assay; format: cell-based; how it was run: as §2
[3] = target: T1, Signal transducer and activator of transcription 3; experiment: Inhibition of STAT3 phosphorylation at Y705 residue in human SB-590885-resistant MEL1617 cells at 10 to 25 uM measured after 12 hrs by Western blot analysis; format: cell-based; details: dose 10-25 µM
How it was run: (§3)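 451 Lu and MEL 1617 pairs, sensitive and resistant; resistant lines maintained in RPMI with 1 µM PLX4720. Treated with 10 and 25 µM for 12 h versus DMSO. Lysates (60 µg protein, 10% SDS-PAGE) immunoblotted for Ser727- and Tyr705-phospho-STAT3, total STAT3, total PAX3, with actin.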

[4] = target: T1, Signal transducer and activator of transcription 3; experiment: Displacement of FAM-labeled 5-GpYLPQTV-NH2 from recombinant GST-tagged STAT3 (unknown origin) preincubated for 30 mins followed by FAM-labeled 5-GpYLPQTV-NH2 addition and measured after 30 mins by fluorescence assay; details: time 60.0 min
How it was run: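 GST-STAT3 (2 µM) was bound to GST beads for 1 h at 4 °C in PBS with 0.1% β-mercaptoethanol, then washed. Bead slurry was incubated with compound dilutions (2.25% DMSO, duplicate) and FAM-GpYLPQTV-NH2 peptide. Resin was washed by vacuum filtration and fluorescence read at ex 485/em 535 nm. % displacement was set against the no-compound signal; two independent experiments.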

[5] = target: T1, Signal transducer and activator of transcription 3; experiment: Inhibition of STAT3 phosphorylation at S727 residue in human SB-590885-resistant 451Lu cells measured after 12 hrs by Western blot analysis; details: dose 10-25 µM; how it was run: as §3
[6] = target: T1, Signal transducer and activator of transcription 3; experiment: Inhibition of STAT3 phosphorylation at S727 residue in human SB-590885-sensitive 451Lu cells measured after 12 hrs by Western blot analysis; details: dose 10-25 µM; how it was run: as §3
[7] = target: T1, Signal transducer and activator of transcription 3; experiment: Inhibition of STAT3 phosphorylation at S727 residue in human SB-590885-resistant MEL1617 cells at 10 to 25 uM measured after 12 hrs by Western blot analysis; format: cell-based; details: dose 10-25 µM; how it was run: as §3
A-375 [8] = experiment: Potentiation of compound II-induced cytotoxicity against human A375 cells assessed as compound II IC50 at 12.5 uM measured after 48 hrs by MTS assay (reference value: 16.2 +/- 1.6 uM); format: functional, cell-based; details: A-375, 48 h
[9] = target: T1, Signal transducer and activator of transcription 3; experiment: Inhibition of STAT3 in human SB-590885-sensitive 451Lu cells assessed as reduction in PAX3 expression measured after 12 hrs by Western blot analysis; details: dose 10-25 µM; how it was run: as §3
A-375 [10] = experiment: Cytotoxicity against human A-375 cells assessed as inhibition of cell proliferation measured after 48 hrs by MTS assay; format: functional, cell-based; details: A-375, 48 h
How it was run: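 Cells were exposed to a dose range of inhibitor for 48 h, and viability was read by MTS assay in triplicate. GI50 was taken as the concentration giving 50% growth inhibition, averaged from three independent experiments. A375 was cultured in RPMI-1640 with Glutamax. A549 and NCI-H157 were kept in RPMI-1640, and MIA PaCa-2 and U87-MG in DMEM.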

[11] = target: T1, Signal transducer and activator of transcription 3; experiment: Inhibition of STAT3 phosphorylation at Y705 residue in human SB-590885-sensitive MEL1617 cells at 10 to 25 uM measured after 12 hrs by Western blot analysis; format: cell-based; details: dose 10-25 µM; how it was run: as §3
[12] = Antiproliferative activity against human SB-590885-resistant MEL1617 cells assessed as reduction in cell viability measured after 48 hrs by MTS assay; format: functional, cell-based; details: Homo sapiens, MEL1617, 48 h; read-out: IC50
How it was run: (§4)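 Melanoma lines were grown in RPMI-1640 with Glutamax at 37 °C and 5% CO2. The resistant 451 Lu-R and MEL 1617-R sublines were maintained with 1 µM PLX4720. Cells were incubated with vehicle or inhibitor over a dose range, and viability was read by MTS assay in triplicate.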

[13] = Drug metabolism in pH 7.4 phosphate buffer assessed as nitric oxide release at 100 uM measured after 48 hrs by Griess reagent based colorimetric method
How it was run: (§5)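 Compound at 100 µM was held at room temperature in pH 7.4 phosphate buffer with 5 mM DTT and 2% DMSO for 2 or 48 h. Griess reagent was added, and after 30 min absorbance was read at 548 nm. NO release (mol NO/mol compound) was derived from a sodium nitrite calibration curve.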

[14] = target: T1, Signal transducer and activator of transcription 3; experiment: Inhibition of STAT3 phosphorylation at S727 residue in human SB-590885-sensitive MEL1617 cells at 10 to 25 uM measured after 12 hrs by Western blot analysis; format: cell-based; details: dose 10-25 µM; how it was run: as §3
HFF = experiment: Cytotoxicity against HFF assessed as inhibition of cell proliferation by MTS assay; format: cell-based, Homo sapiens; details: hff
[15] = target: T1, Signal transducer and activator of transcription 3; experiment: Inhibition of STAT3 in human SB-590885-resistant MEL1617 cells assessed as reduction in PAX3 expression at 10 to 25 uM measured after 12 hrs by Western blot analysis; format: cell-based; details: dose 10-25 µM; how it was run: as §3
[16] = target: T1, Signal transducer and activator of transcription 3; experiment: Inhibition of STAT3 in human SB-590885-sensitive MEL1617 cells assessed as reduction in STAT3 transcriptional activity measured after 12 hrs by Dual-luciferase reporter gene assay; format: cell-based; how it was run: as §2
[17] = target: T1, Signal transducer and activator of transcription 3; experiment: Inhibition of STAT3 phosphorylation at Y705 residue in human SB-590885-sensitive 451Lu cells measured after 12 hrs by Western blot analysis; details: dose 10-25 µM; how it was run: as §3
[18] = Antiproliferative activity against human SB-590885-resistant 451Lu cells assessed as reduction in cell viability measured after 48 hrs by MTS assay; format: functional; details: Homo sapiens, 451Lu, 48 h; read-out: IC50; how it was run: as §4
[19] = Antiproliferative activity against human SB-590885-sensitive MEL1617 cells assessed as reduction in cell viability measured after 48 hrs by MTS assay; format: functional, cell-based; details: MEL1617, 48 h; how it was run: as §4
[20] = target: T1, Signal transducer and activator of transcription 3; experiment: Inhibition of STAT3 phosphorylation at Y705 residue in human SB-590885-resistant 451Lu cells measured after 12 hrs by Western blot analysis; details: dose 10-25 µM; how it was run: as §3
[21] = Drug metabolism in pH 7.4 phosphate buffer assessed as nitric oxide release at 100 uM measured after 2 hrs by Griess reagent based colorimetric method; how it was run: as §5
[22] = target: T1, Signal transducer and activator of transcription 3; experiment: Inhibition of STAT3 in human SB-590885-resistant 451Lu cells assessed as reduction in PAX3 expression measured after 12 hrs by Western blot analysis; details: dose 10-25 µM; how it was run: as §3
[23] = target: T1, Signal transducer and activator of transcription 3; experiment: Inhibition of STAT3 in human SB-590885-sensitive 451Lu cells assessed as reduction in STAT3 transcriptional activity measured after 12 hrs by Dual-luciferase reporter gene assay; how it was run: as §2
[24] = Antiproliferative activity against human SB-590885-sensitive 451Lu cells assessed as reduction in cell viability measured after 48 hrs by MTS assay; format: functional; how it was run: as §4
[25] = target: T1, Signal transducer and activator of transcription 3; experiment: Inhibition of STAT3 in human SB-590885-sensitive MEL1617 cells assessed as reduction in PAX3 expression at 10 to 25 uM measured after 12 hrs by Western blot analysis; format: cell-based; details: dose 10-25 µM; how it was run: as §3

T1 sequence (P40763 whole entry): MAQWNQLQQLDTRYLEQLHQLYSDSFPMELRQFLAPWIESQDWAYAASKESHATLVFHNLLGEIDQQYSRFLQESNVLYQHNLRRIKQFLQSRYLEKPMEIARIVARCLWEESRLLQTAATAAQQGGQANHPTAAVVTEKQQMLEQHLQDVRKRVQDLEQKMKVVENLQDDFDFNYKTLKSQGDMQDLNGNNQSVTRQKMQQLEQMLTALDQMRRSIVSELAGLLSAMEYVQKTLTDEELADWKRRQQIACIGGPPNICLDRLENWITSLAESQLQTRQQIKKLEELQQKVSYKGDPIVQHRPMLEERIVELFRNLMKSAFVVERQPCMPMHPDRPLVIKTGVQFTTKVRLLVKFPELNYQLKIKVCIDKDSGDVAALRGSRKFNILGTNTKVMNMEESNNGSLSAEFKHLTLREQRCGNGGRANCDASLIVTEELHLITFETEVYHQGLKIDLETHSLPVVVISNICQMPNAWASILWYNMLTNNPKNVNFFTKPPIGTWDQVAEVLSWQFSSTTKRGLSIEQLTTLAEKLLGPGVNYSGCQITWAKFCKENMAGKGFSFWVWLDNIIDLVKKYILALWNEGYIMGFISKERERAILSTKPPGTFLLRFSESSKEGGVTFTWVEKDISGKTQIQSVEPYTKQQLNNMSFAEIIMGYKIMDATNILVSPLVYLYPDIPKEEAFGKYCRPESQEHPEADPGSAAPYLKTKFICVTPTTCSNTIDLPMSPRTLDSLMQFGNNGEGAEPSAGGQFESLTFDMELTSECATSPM

Compound | inhibition [3] | inhibition [5] | inhibition [6] | inhibition [7] | inhibition [9] | inhibition [11] | Drug metabolism [13] [%] | inhibition [14] | inhibition [15] | inhibition [17] | inhibition [20] | Drug metabolism [21] [%] | inhibition [22] | inhibition [25] | further results
C=CCn1c(SCC(=O)Nc2ccc(/C(C)=N\O)cc2)nnc1-c1cc(-c2ccc(OC)cc2)nc2ccccc12 |  |  |  |  |  |  |  |  |  |  |  |  |  |  | inhibition of growth at 10 µM (MOLT-4): 81%; growth inhibition (GI) (COLO 205): Active; growth inhibition (GI) (A549): Active; inhibition of growth at 10 µM (CCRF-CEM): 81%; inhibition of growth at 10 µM (T47D): 100%; inhibition of growth at 10 µM (RPMI-8226): 81%; inhibition of growth at 10 µM (HL-60(TB)): 100%; inhibition of growth at 10 µM (K562): 81%; growth inhibition (GI) (NCI-H522): Active
COc1ccc2nc(-c3ccc(Cl)cc3)cc(-c3nnc(SCC(=O)Nc4ccc(/C(C)=N\O)cc4)n3-c3ccccc3)c2c1 | inactive | inactive | inactive | inactive | inactive | inactive | 30 | inactive | inactive | inactive | inactive | 15 | inactive | inactive | IC50 (MCF-10A): Not Active; pIC50 [1]: 4.39; pIC50 [2]: 4.45; inhibition [4]: inactive; pIC50 (A-375 [8]): 5.17; pIC50 (A-375 [10]): < 4.00; pIC50 [12]: < 4.30; IC50 (HFF): Not Active; pIC50 [16]: 4.12; pIC50 [18]: < 4.30; pIC50 [19]: < 4.30; pIC50 [23]: 4.27; pIC50 [24]: < 4.30
COc1ccc(-c2cc(-c3nnc(SCC(=O)Nc4ccc(/C(C)=N\O)cc4)n3-c3ccccc3)c3cc(OC)ccc3n2)cc1 | inactive | inactive | inactive | inactive | inactive | inactive | 30 | inactive | inactive | inactive | inactive | 15 | inactive | inactive | 
